Key:
Conditions in all cases: stereoisomer not certain
UniProt Q8VFP5 = biological target: T1, UniProt Q8VFP5
T1 sequence (whole entry): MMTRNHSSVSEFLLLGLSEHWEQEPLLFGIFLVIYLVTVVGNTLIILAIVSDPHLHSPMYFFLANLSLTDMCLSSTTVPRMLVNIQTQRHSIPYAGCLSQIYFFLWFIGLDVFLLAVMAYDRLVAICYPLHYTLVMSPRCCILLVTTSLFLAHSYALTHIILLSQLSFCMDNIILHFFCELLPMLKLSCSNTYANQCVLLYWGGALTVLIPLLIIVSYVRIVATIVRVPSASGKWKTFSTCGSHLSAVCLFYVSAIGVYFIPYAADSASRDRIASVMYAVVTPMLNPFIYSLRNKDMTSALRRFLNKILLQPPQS
In short: (§1)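 Each receptor–molecule pair is labelled responsive or non-responsive (inactive) according to whether the original authors judged the measured signal statistically different from baseline. The data were taken from the main text and supplementary material of published papers and checked for typos and inconsistencies. Assay methods differed by source, with transient luciferase assays in mammalian cell lines being common.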

UniProt Q8VFQ6 = biological target: UniProt Q8VFQ6
Chain of UniProt Q8VFQ6 (Q8VFQ6 as listed by the source): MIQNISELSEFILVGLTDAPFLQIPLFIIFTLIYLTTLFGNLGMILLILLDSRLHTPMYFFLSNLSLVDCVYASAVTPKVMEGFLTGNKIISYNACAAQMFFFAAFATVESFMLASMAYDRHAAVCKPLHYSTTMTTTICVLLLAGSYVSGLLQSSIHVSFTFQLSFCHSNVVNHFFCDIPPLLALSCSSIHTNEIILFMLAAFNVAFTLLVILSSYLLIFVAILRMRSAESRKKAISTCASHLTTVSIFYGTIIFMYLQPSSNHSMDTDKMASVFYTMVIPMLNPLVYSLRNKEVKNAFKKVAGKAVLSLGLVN
In short: as §1

UniProt Q8VFZ6 = biological target: T2, UniProt Q8VFZ6
T2 sequence (whole entry): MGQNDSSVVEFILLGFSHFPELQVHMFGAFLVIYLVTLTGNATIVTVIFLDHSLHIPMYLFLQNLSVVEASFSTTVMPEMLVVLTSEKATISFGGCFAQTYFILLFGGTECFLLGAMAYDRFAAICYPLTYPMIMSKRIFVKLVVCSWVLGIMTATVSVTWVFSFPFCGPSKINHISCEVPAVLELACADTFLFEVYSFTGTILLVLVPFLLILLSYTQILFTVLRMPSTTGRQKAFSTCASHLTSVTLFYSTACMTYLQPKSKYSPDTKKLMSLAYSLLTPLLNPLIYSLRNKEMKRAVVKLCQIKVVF
In short: as §1

UniProt Q8VG01 = biological target: T3, UniProt Q8VG01
T3 sequence (whole entry): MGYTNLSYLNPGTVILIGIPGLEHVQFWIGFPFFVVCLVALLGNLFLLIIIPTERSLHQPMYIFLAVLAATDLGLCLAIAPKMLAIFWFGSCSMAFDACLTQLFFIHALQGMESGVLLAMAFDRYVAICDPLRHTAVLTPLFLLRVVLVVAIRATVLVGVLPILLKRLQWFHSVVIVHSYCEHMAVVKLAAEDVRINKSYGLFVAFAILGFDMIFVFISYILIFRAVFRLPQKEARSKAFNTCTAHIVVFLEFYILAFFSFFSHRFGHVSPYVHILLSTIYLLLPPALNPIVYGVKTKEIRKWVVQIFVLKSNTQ
In short: as §1

UniProt Q8VG22 = biological target: T4, UniProt Q8VG22
T4 sequence (whole entry): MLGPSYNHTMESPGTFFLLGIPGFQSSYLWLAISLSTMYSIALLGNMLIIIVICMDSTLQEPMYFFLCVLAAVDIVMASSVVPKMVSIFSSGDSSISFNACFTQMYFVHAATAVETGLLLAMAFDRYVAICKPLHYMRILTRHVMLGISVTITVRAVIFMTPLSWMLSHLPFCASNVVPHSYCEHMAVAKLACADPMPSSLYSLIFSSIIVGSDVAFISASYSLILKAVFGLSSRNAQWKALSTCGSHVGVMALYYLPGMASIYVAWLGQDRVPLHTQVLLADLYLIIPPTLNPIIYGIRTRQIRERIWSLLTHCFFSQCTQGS
In short: as §1

UniProt Q8VG27 = biological target: T5, UniProt Q8VG27
T5 sequence (whole entry): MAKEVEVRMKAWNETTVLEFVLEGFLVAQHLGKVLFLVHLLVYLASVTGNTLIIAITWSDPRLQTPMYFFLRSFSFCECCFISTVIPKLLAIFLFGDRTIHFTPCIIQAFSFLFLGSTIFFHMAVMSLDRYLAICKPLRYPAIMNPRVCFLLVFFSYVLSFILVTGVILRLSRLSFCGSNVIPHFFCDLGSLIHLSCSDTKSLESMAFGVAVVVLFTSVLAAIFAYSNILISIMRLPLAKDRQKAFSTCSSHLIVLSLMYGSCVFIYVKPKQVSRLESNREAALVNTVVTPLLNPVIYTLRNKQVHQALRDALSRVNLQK
In short: as §1

UniProt Q8VG49 = biological target: T6, UniProt Q8VG49
T6 sequence (whole entry): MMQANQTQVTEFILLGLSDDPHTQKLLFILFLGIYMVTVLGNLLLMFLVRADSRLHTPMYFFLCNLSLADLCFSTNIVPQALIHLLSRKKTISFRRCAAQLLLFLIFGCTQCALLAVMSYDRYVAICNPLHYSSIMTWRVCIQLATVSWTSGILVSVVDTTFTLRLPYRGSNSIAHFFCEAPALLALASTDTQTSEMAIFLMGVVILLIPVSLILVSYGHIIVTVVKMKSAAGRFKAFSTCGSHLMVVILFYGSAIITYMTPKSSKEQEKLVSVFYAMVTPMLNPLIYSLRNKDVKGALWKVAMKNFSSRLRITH
In short: as §1

UniProt Q8VG53 = biological target: T7, UniProt Q8VG53
T7 sequence (whole entry): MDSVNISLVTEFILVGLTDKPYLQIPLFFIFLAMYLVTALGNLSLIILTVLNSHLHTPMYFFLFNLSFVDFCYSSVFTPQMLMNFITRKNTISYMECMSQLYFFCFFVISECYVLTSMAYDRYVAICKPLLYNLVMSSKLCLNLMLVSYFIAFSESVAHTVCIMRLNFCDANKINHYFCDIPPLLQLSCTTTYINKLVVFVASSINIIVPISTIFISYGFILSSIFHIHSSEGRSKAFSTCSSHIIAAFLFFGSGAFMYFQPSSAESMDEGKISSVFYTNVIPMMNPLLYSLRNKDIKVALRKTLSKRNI
In short: as §1

UniProt Q8VG64 = biological target: T8, UniProt Q8VG64
T8 sequence (whole entry): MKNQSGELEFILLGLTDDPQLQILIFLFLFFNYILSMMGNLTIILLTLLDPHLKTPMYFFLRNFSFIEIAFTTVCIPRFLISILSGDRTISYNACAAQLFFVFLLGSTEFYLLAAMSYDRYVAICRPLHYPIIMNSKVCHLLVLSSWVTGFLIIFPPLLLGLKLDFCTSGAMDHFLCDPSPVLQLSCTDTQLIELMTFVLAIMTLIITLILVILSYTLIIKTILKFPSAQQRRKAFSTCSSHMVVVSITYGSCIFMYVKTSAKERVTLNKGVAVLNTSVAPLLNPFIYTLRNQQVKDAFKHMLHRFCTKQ
In short: as §1

UniProt Q8VG77 = biological target: T9, UniProt Q8VG77
T9 sequence (whole entry): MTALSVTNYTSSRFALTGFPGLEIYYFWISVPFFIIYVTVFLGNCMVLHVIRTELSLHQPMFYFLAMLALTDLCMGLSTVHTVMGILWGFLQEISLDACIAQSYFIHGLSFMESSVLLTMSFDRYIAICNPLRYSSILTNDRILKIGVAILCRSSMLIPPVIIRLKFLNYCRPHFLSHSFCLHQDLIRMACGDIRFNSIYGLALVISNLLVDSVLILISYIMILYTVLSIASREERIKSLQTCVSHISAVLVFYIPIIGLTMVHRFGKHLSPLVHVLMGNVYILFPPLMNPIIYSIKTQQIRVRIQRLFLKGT
In short: as §1

UniProt Q8VG96 = biological target: T10, UniProt Q8VG96
T10 sequence (whole entry): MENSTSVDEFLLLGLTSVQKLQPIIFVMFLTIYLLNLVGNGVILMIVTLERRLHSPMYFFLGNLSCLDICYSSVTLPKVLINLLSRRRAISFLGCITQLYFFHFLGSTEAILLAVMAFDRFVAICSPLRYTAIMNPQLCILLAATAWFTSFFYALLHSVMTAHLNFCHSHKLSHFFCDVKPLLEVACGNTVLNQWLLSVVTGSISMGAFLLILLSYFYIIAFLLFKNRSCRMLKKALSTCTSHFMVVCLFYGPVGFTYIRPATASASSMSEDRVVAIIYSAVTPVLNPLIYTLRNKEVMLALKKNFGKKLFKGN
In short: as §1

UniProt Q8VGB9 = biological target: T11, UniProt Q8VGB9
T11 sequence (whole entry): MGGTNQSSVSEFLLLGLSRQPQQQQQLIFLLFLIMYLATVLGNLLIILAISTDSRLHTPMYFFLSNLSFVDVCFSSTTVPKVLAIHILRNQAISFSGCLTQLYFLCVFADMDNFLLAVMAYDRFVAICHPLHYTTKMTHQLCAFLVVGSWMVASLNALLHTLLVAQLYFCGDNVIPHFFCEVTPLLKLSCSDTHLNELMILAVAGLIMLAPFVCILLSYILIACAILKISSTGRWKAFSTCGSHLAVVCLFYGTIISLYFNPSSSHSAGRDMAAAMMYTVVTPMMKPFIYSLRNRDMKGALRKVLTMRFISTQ
In short: as §1

UniProt Q8VG26 = biological target: UniProt Q8VG26
Chain of UniProt Q8VG26 (Q8VG26 as listed by the source): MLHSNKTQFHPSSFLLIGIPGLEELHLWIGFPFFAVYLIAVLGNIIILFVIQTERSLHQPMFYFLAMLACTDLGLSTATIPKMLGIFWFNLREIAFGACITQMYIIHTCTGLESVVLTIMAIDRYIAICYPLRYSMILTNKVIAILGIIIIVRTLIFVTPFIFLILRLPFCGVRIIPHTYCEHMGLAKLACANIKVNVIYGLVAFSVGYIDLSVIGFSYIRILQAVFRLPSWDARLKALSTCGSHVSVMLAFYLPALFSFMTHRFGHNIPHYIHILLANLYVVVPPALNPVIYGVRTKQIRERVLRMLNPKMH
In short: as §1

UniProt Q8VG28 = biological target: UniProt Q8VG28
Chain of UniProt Q8VG28 (Q8VG28 as listed by the source): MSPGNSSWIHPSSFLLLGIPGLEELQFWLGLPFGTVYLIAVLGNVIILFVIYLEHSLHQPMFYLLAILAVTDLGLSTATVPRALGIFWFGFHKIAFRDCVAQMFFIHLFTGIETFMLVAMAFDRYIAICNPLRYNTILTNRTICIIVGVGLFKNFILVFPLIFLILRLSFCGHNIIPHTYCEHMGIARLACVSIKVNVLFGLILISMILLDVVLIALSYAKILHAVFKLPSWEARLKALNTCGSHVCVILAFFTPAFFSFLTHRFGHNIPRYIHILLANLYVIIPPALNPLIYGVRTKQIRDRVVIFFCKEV
In short: as §1

Measured: odorant receptor agonist call

O=C1CCOc2ccccc21
active: UniProt Q8VG22
not listed: UniProt Q8VG26 | UniProt Q8VG28
inactive: all other assays above

CCCCC(C)=O
active: UniProt Q8VGB9
not listed: UniProt Q8VFQ6 | UniProt Q8VG26 | UniProt Q8VG28
inactive: all other assays above

CCOC(=O)C(C)C
not listed: UniProt Q8VFQ6 | UniProt Q8VG26 | UniProt Q8VG28
inactive: all other assays above

CCC(=O)C(=O)CC
active: UniProt Q8VG22 | UniProt Q8VGB9
not listed: UniProt Q8VFQ6 | UniProt Q8VG26 | UniProt Q8VG28
inactive: all other assays above

CCCCCC1=C(C)CCC1=O
active: UniProt Q8VG22
not listed: UniProt Q8VFQ6 | UniProt Q8VG26 | UniProt Q8VG28
inactive: all other assays above

CCCCCC=O
active: UniProt Q8VG77
not listed: UniProt Q8VFQ6 | UniProt Q8VG26 | UniProt Q8VG28
inactive: all other assays above

CCCCC(=O)O
not listed: UniProt Q8VFQ6
inactive: all other assays above

CCCCCCOC(C)=O
not listed: UniProt Q8VFQ6 | UniProt Q8VG26 | UniProt Q8VG28
inactive: all other assays above

COc1cc(C(=O)O)ccc1O
active: UniProt Q8VG27
not listed: UniProt Q8VFQ6 | UniProt Q8VG26 | UniProt Q8VG28
inactive: all other assays above

CC(=O)Oc1ccccc1
active: UniProt Q8VG22 | UniProt Q8VG96
not listed: UniProt Q8VFQ6 | UniProt Q8VG26 | UniProt Q8VG28
inactive: all other assays above

O=C1Cc2ccccc2O1
active: UniProt Q8VG22
not listed: UniProt Q8VFQ6 | UniProt Q8VG26 | UniProt Q8VG28
inactive: all other assays above

CCCCCCCCO
active: UniProt Q8VFZ6
not listed: UniProt Q8VFQ6
inactive: all other assays above

CCCCCCCCCC(=O)[O-].[H+]
active: UniProt Q8VG27 | UniProt Q8VG28 | UniProt Q8VG49
not listed: UniProt Q8VFQ6 | UniProt Q8VG26
inactive: all other assays above

CC12CCC(CC1=O)C2(C)C (configuration not stated)
not listed: UniProt Q8VFQ6 | UniProt Q8VG26 | UniProt Q8VG28
inactive: all other assays above

CCCCCCCOC(=O)C(C)C
inactive: UniProt Q8VFP5 | UniProt Q8VG01 | UniProt Q8VG27 | UniProt Q8VG53 | UniProt Q8VG64 | UniProt Q8VGB9

Cc1ccccc1OC(=O)C(C)C
inactive: UniProt Q8VFP5 | UniProt Q8VG01 | UniProt Q8VG27 | UniProt Q8VG53 | UniProt Q8VG64 | UniProt Q8VGB9

CCCCOC=O
not listed: UniProt Q8VFQ6 | UniProt Q8VG26 | UniProt Q8VG28
inactive: all other assays above

CCCCCCC(=O)OCCCC
inactive: UniProt Q8VFP5 | UniProt Q8VG27 | UniProt Q8VG53 | UniProt Q8VG64 | UniProt Q8VGB9
active: UniProt Q8VG01

CCCCCCC(C)O (configuration not stated)
inactive: UniProt Q8VFP5 | UniProt Q8VG01 | UniProt Q8VG27 | UniProt Q8VG53 | UniProt Q8VG64 | UniProt Q8VGB9

CC=CC(=O)C1=C(C)CCCC1(C)C
inactive: UniProt Q8VFP5 | UniProt Q8VG01 | UniProt Q8VG27 | UniProt Q8VG53 | UniProt Q8VG64 | UniProt Q8VGB9

CC(=O)C=CC1=C(C)CCCC1(C)C
inactive: UniProt Q8VFP5 | UniProt Q8VG01 | UniProt Q8VG27 | UniProt Q8VG53 | UniProt Q8VG64 | UniProt Q8VGB9

COC(OC)c1ccccc1
inactive: UniProt Q8VFP5 | UniProt Q8VG01 | UniProt Q8VG27 | UniProt Q8VG53 | UniProt Q8VG64 | UniProt Q8VGB9

O=C([O-])CCCCCCCC(=O)[O-].[H+].[H+]
inactive: UniProt Q8VFP5 | UniProt Q8VG01 | UniProt Q8VG26 | UniProt Q8VG27 | UniProt Q8VG28 | UniProt Q8VG53 | UniProt Q8VG64 | UniProt Q8VGB9

CCc1ccccc1O
inactive: UniProt Q8VFP5 | UniProt Q8VG01 | UniProt Q8VG27 | UniProt Q8VG53 | UniProt Q8VG64 | UniProt Q8VGB9

From the M2OR odorant receptor database
